Source: ChEMBL document CHEMBL4406880, “Design, synthesis, and bioactivity of dihydropyrimidine derivatives as kinesin spindle protein inhibitors” (Bioorg Med Chem, 2019)

Columns and labels:
[1] = system: NCI-H226; experiment: Growth inhibition of human NCI-H226 cells assessed as growth percentage at 10 uM incubated for 48 hrs by sulforhodamine B assay relative to control; assay type: functional; details: NCI-H226, 48 h, read-out: Activity
Method in brief: (§1)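 NCI-60 one-dose screen. Cells in RPMI 1640 with 5% FBS and 2 mM L-glutamine, seeded at 5,000–40,000 cells/well according to doubling time, and preincubated overnight at 37 °C, 5% CO2. A time-zero plate was TCA-fixed at drug addition. Compound from DMSO stock, final 10 µM, 48 h; DMSO vehicle controls. Fixation with TCA, 10% final (16% for suspension cells). SRB stain, Tris solubilization, A515. Result given as % growth versus untreated cells.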

[2] = system: NCI-H322M; experiment: Growth inhibition of human NCI-H322M cells assessed as growth percentage at 10 uM incubated for 48 hrs by sulforhodamine B assay relative to control; assay type: functional; details: read-out: Activity; method in brief: as §1
[3] = system: NCI-H460; experiment: Growth inhibition of human NCI-H460 cells assessed as growth percentage at 10 uM incubated for 48 hrs by sulforhodamine B assay relative to control; assay type: functional; details: NCI-H460, 48 h, read-out: Activity; method in brief: as §1
[4] = system: NCI-H522; experiment: Growth inhibition of human NCI-H522 cells assessed as growth percentage at 10 uM incubated for 48 hrs by sulforhodamine B assay relative to control; assay type: functional; details: NCI-H522, 48 h, read-out: Activity; method in brief: as §1
[5] = system: U-251; experiment: Growth inhibition of human U251 cells assessed as growth percentage at 10 uM incubated for 48 hrs by sulforhodamine B assay relative to control; assay type: functional; details: U-251, 48 h, read-out: Activity
Method in brief: (§2)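 NCI-60 single-dose screen. Cells were grown in RPMI 1640 with 5% FBS and 2 mM L-glutamine and plated at 5,000–40,000 cells/well. After an overnight preincubation at 37 °C in 5% CO2, compound was added at a final 10 µM from a DMSO stock, with DMSO/PBS controls. After 48 h, cells were TCA-fixed and stained with 0.4% SRB, and absorbance was read at 515 nm. Growth is given as a percentage of untreated control.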

[6] = system: IGROV-1; experiment: Growth inhibition of human IGROV1 cells assessed as growth percentage at 10 uM incubated for 48 hrs by sulforhodamine B assay relative to control; assay type: functional; details: IGROV-1, 48 h, read-out: Activity; method in brief: as §1
[7] = system: OVCAR-8; experiment: Growth inhibition of human OVCAR8 cells assessed as growth percentage at 10 uM incubated for 48 hrs by sulforhodamine B assay relative to control; assay type: functional; details: OVCAR-8, 48 h, read-out: Activity; method in brief: as §2
[8] = system: SK-OV-3; experiment: Growth inhibition of human SKOV3 cells assessed as growth percentage at 10 uM incubated for 48 hrs by sulforhodamine B assay relative to control; assay type: functional; details: SK-OV-3, 48 h, read-out: Activity; method in brief: as §2
[9] = system: MCF7; experiment: Growth inhibition of human MCF7 cells assessed as growth percentage at 10 uM incubated for 48 hrs by sulforhodamine B assay relative to control; assay type: functional; details: MCF7, 48 h, read-out: Activity; method in brief: as §1
[10] = Growth inhibition of human HEK293 cells assessed as cell viability at 0.39 ug incubated for 48 hrs by MTT assay relative to control; assay type: cell-based; details: read-out: Activity
[11] = Growth inhibition of human HEK293 cells assessed as cell viability at 1.56 ug incubated for 48 hrs by MTT assay relative to control; assay type: cell-based; details: read-out: Activity
[12] = Growth inhibition of human HEK293 cells assessed as cell viability at 6.25 ug incubated for 48 hrs by MTT assay relative to control; assay type: cell-based; details: read-out: Activity
[13] = Growth inhibition of human HEK293 cells assessed as cell viability at 25 ug incubated for 48 hrs by MTT assay relative to control; assay type: cell-based; details: read-out: Activity
[14] = Growth inhibition of human HEK293 cells assessed as cell viability at 100 ug incubated for 48 hrs by MTT assay relative to control; assay type: cell-based; details: read-out: Activity
[15] = system: HEK293; experiment: Growth inhibition of human HEK293 cells assessed as cell viability incubated for 48 hrs by MTT assay; assay type: cell-based; parameters: unit not given here
Method in brief: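 HEK 293 normal-cell growth inhibition; measured in triplicate, IC50 reported as mean ± SD.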

[16] = Inhibition of kinesin (unknown origin) assessed as reduction in ATPase activity using microtubule as substrate measured for 5 to mins; parameters: species or system Homo sapiens
[17] = system: MDA-MB-435; experiment: Induction of apoptosis in human MDA-MB-435 cells assessed as active caspase 3 level incubated for 2 hrs by ELISA (reference value: 1); assay type: functional
Method in brief: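 Active caspase-3 was measured by human sandwich ELISA. Samples were incubated on the plate for 2 h at room temperature. This was followed by 1 h with detection antibody, 30 min with anti-rabbit IgG-HRP, and 30 min with chromogen, with all steps at room temperature. Absorbance was read at 450 nm, and levels were read from a standard curve.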

[18] = system: MDA-MB-435; experiment: Induction of apoptosis in human MDA-MB-435 cells assessed as active caspase 9 level incubated for 2 hrs by ELISA (reference value: 1); assay type: functional
Method in brief: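 Caspase-9 was measured by human ELISA on cell lysates, with samples in duplicate. Samples were incubated with detection antibody for 2 h at room temperature. This was followed by 1 h with anti-rabbit IgG-HRP and 10 min with TMB substrate. After a stop solution, absorbance was read at 450 nm.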

[19] = system: COLO 205; experiment: Growth inhibition of human COLO205 cells assessed as cell viability at 100 uM incubated for 48 hrs by sulforhodamine B assay; assay type: functional; details: COLO 205, 48 h, read-out: Activity
[20] = system: EKVX; experiment: Growth inhibition of human EKVX cells assessed as cell viability at 100 uM incubated for 48 hrs by sulforhodamine B assay; assay type: functional; details: read-out: Activity
[21] = system: MDA-MB-435; experiment: Growth inhibition of human MDA-MB-435 cells assessed as cell viability at 0.1 uM incubated for 48 hrs by sulforhodamine B assay; assay type: functional; details: MDA-MB-435, 48 h, read-out: Activity
[22] = system: U-251; experiment: Growth inhibition of human U251 cells assessed as cell viability at 0.1 uM incubated for 48 hrs by sulforhodamine B assay; assay type: functional; details: U-251, 48 h, read-out: Activity
[23] = system: A549; experiment: Growth inhibition of human A549/ATCC cells assessed as cell viability at 0.1 uM incubated for 48 hrs by sulforhodamine B assay; assay type: functional; details: A549, 48 h, read-out: Activity
Method in brief: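 NCI-60 five-dose mode: five tenfold dilutions (0.01, 0.1, 1, 10, 100 µM) are applied for 48 h to cells in RPMI 1640 with 5% FBS at 37 °C. Endpoint is TCA fixation with sulforhodamine B read at 515 nm. % growth comes from the 0 h and control absorbances. GI50 is the concentration giving a 50% reduction in net cell growth.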

[24] = system: PC-3; experiment: Growth inhibition of human PC3 cells assessed as cell viability at 0.001 uM incubated for 48 hrs by sulforhodamine B assay relative to control; assay type: functional; details: PC-3, 48 h, read-out: Activity

SMILES	growth at 10 µM [1] [%]	growth at 10 µM [2] [%]	growth at 10 µM [3] [%]	growth at 10 µM [4] [%]	growth at 10 µM [5] [%]	growth at 10 µM [6] [%]	growth at 10 µM [7] [%]	growth at 10 µM [8] [%]	growth at 10 µM [9] [%]	viability at 48 h, 0.39 ug [10] [%]	viability at 48 h, 1.56 ug [11] [%]	viability at 48 h, 6.25 ug [12] [%]	viability at 48 h, 25 ug [13] [%]	viability at 48 h, 100 ug [14] [%]	IC50 [15]	IC50 [16] [µM]	fold change (FC) [17]	fold change (FC) [18]	other results
CC(=O)N1C(=S)NC(C)=C(C(=O)OCc2ccccc2)C1c1ccc2c(c1)OCO2 (racemic)	96.3	101	77.9	75.7	58.2	98	80.3	79.2	92.1	76.2	69.3	61.3	50	41.4	27.99	3.86	7.9	18.79	–
CC1=C(C(=O)OCc2ccccc2)C(c2ccc3c(c2)OCO3)n2c(nc3ccccc32)N1 (racemic)	58 to 58.2	47 to 55	6.62 to 8	8 to 26.3	31 to 36.3	36 to 41.4	39 to 46.7	27 to 41.7	9 to 20.6	77.6	67.2	58.7	47.2	36	16.75	4.36	6.83	12.43	viability at 100 µM [19]: 39%; viability at 100 µM [20]: 29%; viability at 0.1 µM [21]: 46%; viability at 0.1 µM [22]: 96%; viability at 0.1 µM [23]: 99%; viability at 0.001 µM [24]: 89%
